Screens: PubChem BioAssay, several laboratories
KCNQ1 block: human KCNQ1 channel inhibition; P51787; CHO-K1 KCNQ1, FluxOR thallium flux fluorescence; active compounds read high; B-score at 10 µM; hit rate 1.3% among 310,000;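 active = compounds whose thallium flux B-score, printed positive for inhibition, exceeds three library SD while starting fluorescence stays within three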;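 also: channel opened by potassium depolarization with thallium stimulus after 20 min compound exposure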
KCNK3 block: human KCNK3 channel inhibition, primary screen; CHO-KCNK3 thallium flux, FluxOR fluorescence; active compounds read low; O14649; B-score at 10 µM; hit rate 0.84% among 340,000;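 active = B-score under library mean minus 4 SD, starting fluorescence ratio at most library mean plus 5 SD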;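 also: more negative B-score means stronger inhibition of thallium flux through KCNK3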
hERG rescue: compounds protecting human hERG from proarrhythmic drug block; Q12809; CHO-hERG, FluxOR thallium flux, dofetilide IC70 present; activation (rescue from dofetilide block), less the hit threshold, % at 10 µM; hit rate 0.51% among 310,000;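 active = activation above the mean of controls blocked by dofetilide plus 5 SD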;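 also: thallium influx through hERG after potassium depolarization seen as dye fluorescence rise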
KCNQ1 pot: potentiates or activates the human KCNQ1 potassium channel; P51787; CHO-K1 KCNQ1, thallium flux FluxOR fluorescence; active compounds read high; B-score at 10 µM; hit rate 0.35% among 310,000; AID 2648;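 active = fluorescence ratio B-score, a plate-corrected score, at least three library SD, with initial intensity B-score within 5 SD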
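assay system = KCNQ1-transfected CHO-K1 cells | medium = assay buffer with matched DMSO | probe or stimulus = depolarizing K+/Tl+ stimulus, K2SO4 and Tl2SO4 each 12.5 mM in 5x stock | dosing = single dose | incubation = dye 90 min, compound 20 min, room temperature | detection = kinetic FluxOR fluorescence, 10 s baseline plus 110 s post-stimulus | evaluation = ratio B score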
KCC2 mod: KCC2 (human) Cl- transport modulation | B-score of Tl+ flux slope (higher = more flux/activation; lower = inhibition) at 10 µM | Q9H2X9 | hit rate 2.2% among 190,000 | AID 1456 | KCC2 cells, thallium flux FluoZin-2 fluorescence;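 active = thallium flux slope and its plate-corrected score both differing from the plate sample mean at a set confidence after two filtering rounds, in either direction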;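 also: slope of fluorescence scaled to starting intensity during 10 to 20 s after thallium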
KCNK9 inh: blocks the human KCNK9 two-pore domain potassium channel; Q9NPC2; HEK293 KCNK9, FluxOR thallium flux fluorescence; active compounds read low; B-score at 10 µM; hit rate 1.2% among 310,000;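 active = ratio B-score over 3 SD below the library mean, with starting fluorescence within 5 SD of its mean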;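 also: negative B-score means less thallium flux so channel inhibition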
KCNQ1 block val: reconfirmed blocker of the human KCNQ1 potassium channel. inhibition, % at 10 µM. shares compounds with KCNQ1 block. KCNQ1 cell line, FluxOR thallium flux fluorescence. hit rate 93% among 1,600;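 active = primary screen active, with duplicate mean exceeding buffer control mean plus 3 SD of buffer wells, cut at about 28% in these data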;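 also: 0% = buffer control ratio and 100% = XE991 inhibitor control ratio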
CHO Tl flux: counter-screen for KCNQ1 inhibitors: effect in parental CHO cells. fluorescence ratio (Tl flux) at 10 µM. hit rate 21% among 1,600. parental CHO-K1, FluxOR thallium flux fluorescence ratio; active compounds read low; zero means no signal rise above baseline. shares compounds with KCNQ1 block;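 active = mean of duplicate thallium-flux fluorescence ratios in parental host cells more than 5 SD below the buffer control mean, cut at about 0.38 in these data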;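 also: ratio is peak minus minimum fluorescence divided by baseline fluorescence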
KCNQ1 ephys val: confirmation of human KCNQ1 potassium channel inhibitors by electrophysiology | hit rate 20% among 490 | KCNQ1-CHO cells, automated patch clamp current | calls only at 10 µM | shares compounds with KCNQ1 block | AID 624120;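 active = KCNQ1 current drop exceeding 3 SD of negative control wells, seen in both duplicate runs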;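 also: steady state current during a 2 s step from -80 to +40 mV; negative values mean current inhibition and positive values mean potentiation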
KCNQ2 inh: selectivity of KCNQ1 inhibitors: inhibition of rat KCNQ2 channel | shares compounds with KCNQ1 block | KCNQ2 cells, FluxOR thallium flux fluorescence | inhibition, % at 10 µM | hit rate 71% among 1,600 | AID 651746;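 active = mean percent inhibition of the KCNQ2 thallium signal more than 5 SD above the buffer-only control wells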;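 also: KCNQ2 expressed in CHO cells; 0% = buffer control wells and 100% = XE-991 inhibitor control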
Target sequence (O88943 whole entry, looked up): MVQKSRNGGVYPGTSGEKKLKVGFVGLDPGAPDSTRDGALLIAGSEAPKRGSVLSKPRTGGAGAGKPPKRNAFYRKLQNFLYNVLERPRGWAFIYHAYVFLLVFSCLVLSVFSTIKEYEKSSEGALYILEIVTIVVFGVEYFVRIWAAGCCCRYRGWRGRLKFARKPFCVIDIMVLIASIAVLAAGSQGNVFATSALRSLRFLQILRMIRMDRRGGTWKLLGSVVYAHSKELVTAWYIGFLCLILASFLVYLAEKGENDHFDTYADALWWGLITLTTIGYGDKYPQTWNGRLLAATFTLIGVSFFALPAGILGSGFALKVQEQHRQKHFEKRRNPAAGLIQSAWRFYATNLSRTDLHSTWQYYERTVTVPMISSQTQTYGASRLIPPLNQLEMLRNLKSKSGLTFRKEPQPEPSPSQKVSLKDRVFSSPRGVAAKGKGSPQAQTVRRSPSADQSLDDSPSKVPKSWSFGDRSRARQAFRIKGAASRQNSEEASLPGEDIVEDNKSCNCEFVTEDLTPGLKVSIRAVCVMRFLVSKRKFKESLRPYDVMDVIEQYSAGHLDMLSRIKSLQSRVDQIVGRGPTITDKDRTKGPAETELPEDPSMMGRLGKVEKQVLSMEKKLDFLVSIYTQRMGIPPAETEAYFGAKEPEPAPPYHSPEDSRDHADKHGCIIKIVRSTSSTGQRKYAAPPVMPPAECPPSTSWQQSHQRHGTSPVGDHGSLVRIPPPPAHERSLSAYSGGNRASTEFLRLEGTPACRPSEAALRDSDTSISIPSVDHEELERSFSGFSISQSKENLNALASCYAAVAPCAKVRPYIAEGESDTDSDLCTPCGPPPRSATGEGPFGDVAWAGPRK
KCNQ1 KCNE1 spec: KCNQ1 inhibitor that also blocks human KCNQ1/KCNE1 channel | shares compounds with KCNQ1 block | KCNQ1/KCNE1 cells, FluxOR thallium flux fluorescence | inhibition, % at 10 µM | hit rate 77% among 1,600 | AID 652147;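 active = mean percent inhibition of duplicate wells above the buffer-only control mean plus 3 SD of those controls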;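 also: 0% = buffer only wells and 100% = XE-991 inhibitor control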
KCNK9 inh conf: confirmation of human KCNK9 potassium channel inhibitors; AID 492992; shares compounds with KCNK9 inh; hit rate 43% among 4,900; HEK293 KCNK9 cells, FluxOR thallium flux fluorescence; inhibition, % at 10 µM;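 active = thallium signal inhibited by more than 5 SD of the compound-free buffer control wells, on both duplicate plates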;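 also: 0% = assay buffer control wells without compound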
Kir21 sel: tests whether KCNK9 modulators also affect mouse Kir2.1; shares compounds with KCNK9 inh; Kir2.1 cells, FluxOR thallium flux fluorescence; inhibition, % at 10 µM; hit rate 4% among 4,900; AID 492993;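 active = thallium signal drop more than 5 SD beyond the mean of the no-compound control wells, seen in both duplicate plates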;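 also: signal is fluorescence rise after thallium addition divided by baseline fluorescence; plate controls were assay buffer only for no effect and full block by chlorpromazine control for full effect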
HEK293 Tl ctr: second check of KCNK9 modulator effects in non-induced HEK293 cells | hit rate 40% among 4,900 | FluxOR thallium flux | inhibition, % at 10 µM | shares compounds with KCNK9 inh | AID 492997;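 active = thallium signal drop beyond 5 SD of the untreated control mean, on both duplicate plates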;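 also: plate controls were buffer only IC0 wells for no effect and SID17386958 at its maximal inhibitory level for full effect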
* marks the source's active call; other numbers are inactive results; i = inactive; nt = not tested or not shown; + = active, no number. The list is not random: actives were taken first. Their share in the collection is about 4.1%.

SMILES | KCNQ1 block | KCNK3 block | hERG rescue | KCNQ1 pot | KCC2 mod | KCNK9 inh | KCNQ1 block val | CHO Tl flux | KCNQ2 inh | KCNQ1 KCNE1 spec | others
Cc1ccc(C(=O)OCc2ccc3c(c2)OCO3)cc1S(=O)(=O)N1CCCCC1 | 7* | i | -8 | i | nt | -13* | 74* | 0.41 | 85%* | 78%* | KCNK9 inh conf=41%*;Kir21 sel=i;HEK293 Tl ctr=36%*
COc1ccc(-c2cc(=NC(CC(C)C)C(=O)O)c3cc(C)ccc3o2)cc1 (stereo not drawn) | 9* | i | -16 | i | -1.8 | i | 70* | 0.45 | i | 54%*
CCN(CC)S(=O)(=O)c1cccc(NC(=O)Nc2cccc(C(F)(F)F)c2)c1 | 11* | i | -21 | i | -0.1 | i | 158* | 0.3* | 121%* | 127%* | KCNK9 inh conf=i;Kir21 sel=i;HEK293 Tl ctr=i
O=C(NNC(=O)c1ccc2ccccc2c1O)c1ccccc1Cl | i | i | -11 | i | nt | i | nt | nt | nt | nt
Cc1ccc([C@H]2C(C(=O)O)=C[C@@H](CC3CCCC3)N2S(=O)(=O)c2ccc(C)cc2)cc1 | nt | i | nt | nt | nt | nt | nt | nt | nt | nt
Cc1ccc(S(=O)(=O)NNC(=O)Nc2cccc(F)c2)c(C)c1 | i | i | -7 | i | nt | i | nt | nt | nt | nt
O=C(NCCSCc1ccco1)c1ccc(=O)[nH]c1 | i | i | -5 | i | nt | i | nt | nt | nt | nt
C=CCn1c(/N=C/c2ccc(N(C)C)cc2)nc2ccccc21 | i | i | -18 | i | i | i | nt | nt | nt | nt
COc1ccc(C(=O)Nc2cccc3nc(C)ccc23)cc1OC | i | i | -5 | i | nt | i | nt | nt | nt | nt
CC(C)Cn1c(SCC(=O)N(C)C2CCS(=O)(=O)C2)nc2cc(Cl)ccc2c1=O (stereo not drawn) | i | i | -5 | i | nt | i | nt | nt | nt | nt
Cc1ccc(/C=C/C(=O)OCC(=O)NC(=O)NCc2ccccc2)cc1 | nt | i | nt | nt | nt | nt | nt | nt | nt | nt
CCC(C)Nc1nc(OC(C(F)(F)F)C(F)(F)F)nc(OC(C(F)(F)F)C(F)(F)F)n1 (stereo not drawn) | 7* | i | -5 | i | -0.98 | i | 92* | 0.4 | 102%* | 90%*
O=C(c1ccc(Cl)c(Cl)c1)N(Cc1ccco1)c1ccc(O)cc1 | 7* | i | -13 | i | -1.2 | -11* | 84* | 0.4 | 106%* | 118%* | KCNK9 inh conf=40%*;Kir21 sel=32%*;HEK293 Tl ctr=42%*
c1ccc(Nc2nc(NCC3CCCO3)c3ccccc3n2)cc1 (stereo not drawn) | 12* | -10* | -26 | i | -0.12 | i | 128* | 0.4 | 116%* | 150%* | KCNQ1 ephys val=+
CCN(CC)S(=O)(=O)c1cccc(-c2nnc(SCCCC(=O)c3ccccc3)o2)c1 | i | i | -19 | i | nt | i | nt | nt | nt | nt | KCNK9 inh conf=i;Kir21 sel=i;HEK293 Tl ctr=i
O=S(=O)(NCCNc1ncc(C(F)(F)F)cc1Cl)C(F)(F)F | 6* | i | -14 | i | -1.6 | i | 40* | 0.47 | i | i
COC(=O)C(Cc1c[nH]c2ccccc12)NC(=O)C(=O)c1c[nH]c2ccccc12 (stereo not drawn) | 7* | i | -18 | i | nt | -12* | 68* | 0.48 | 84%* | 108%* | KCNK9 inh conf=i;Kir21 sel=i;HEK293 Tl ctr=i
Cc1ccc(Cn2cc(C(=O)c3ccc(F)cc3)c(=O)c3cc4c(cc32)OCCO4)cc1 | i | i | -11 | i | -2.2 | i | nt | nt | nt | nt
CCCc1nc(SCC(=O)N2CCC(Cc3ccccc3)CC2)c2c(=O)n(C)c(=O)n(C)c2n1 | 6* | i | -34 | i | -2 | i | 98* | 0.41 | i | i | KCNK9 inh conf=i;Kir21 sel=i;HEK293 Tl ctr=i
CC1CN(c2oc(COc3ccc(Cl)cc3Cl)nc2C#N)CC(C)O1 (stereo not drawn) | i | i | -1 | i | nt | i | nt | nt | nt | nt | KCNK9 inh conf=i;Kir21 sel=i;HEK293 Tl ctr=i
COc1ccc(N2CCN(C(=O)c3ccccc3)CC2)c([N+](=O)[O-])c1 | i | i | -2 | i | 0.52 | i | nt | nt | nt | nt
N#C/C(=C/c1ccc(N2CCOCC2)o1)c1ccc(Br)cc1 | 16* | i | -25 | i | -1.2 | -12* | 167* | 0.26* | i | + | KCNK9 inh conf=71%*;Kir21 sel=36%*;HEK293 Tl ctr=70%*
CCOc1ccccc1NC(=O)C(NCC1CCCCC1)c1ccccc1 (stereo not drawn) | 10* | i | -29 | i | 0.13 | -8.9* | 131* | 0.38 | 125%* | 156%* | KCNQ1 ephys val=i;KCNK9 inh conf=46%*;Kir21 sel=i;HEK293 Tl ctr=40%*
COc1ccc(NC(=O)c2ccc(CN3CCN(c4ccccc4)CC3)cc2)cc1 | 6* | i | -4 | i | 0.39 | i | 0 | 0.5 | i | i
Cc1ccccc1-n1ncc2c(SCC(=O)N3c4ccccc4CC3C)ncnc21 (stereo not drawn) | i | i | -7 | i | nt | i | nt | nt | nt | nt | KCNK9 inh conf=i;Kir21 sel=i;HEK293 Tl ctr=i
SMILES | KCNQ1 block | KCNK3 block | hERG rescue | KCNQ1 pot | KCC2 mod | KCNK9 inh | KCNQ1 block val | CHO Tl flux | KCNQ2 inh | KCNQ1 KCNE1 spec | others
COc1ccc(-c2[nH]c(-c3cc(OC)c4c(c3)OCO4)nc2-c2ccccc2)cc1 | 9* | i | -28 | i | -0.55 | -9* | 152* | 0.34* | 131%* | 186%* | KCNK9 inh conf=38%*;Kir21 sel=i;HEK293 Tl ctr=32%*
O=C(c1nc2ccc(Cl)cn2c1CNCC[C@@H]1C[C@@H]2C=C[C@H]1C2)N1CCCCCCC1 | 9* | i | -14 | i | 0.26 | i | 98* | 0.47 | 82%* | 84%* | KCNQ1 ephys val=i;KCNK9 inh conf=i;Kir21 sel=i;HEK293 Tl ctr=i
Cc1ccc2cc(C#N)c(SCC(=O)N3CCCc4ccccc43)nc2c1C | i | i | 1 | i | 0.051 | i | nt | nt | nt | nt
CC(=O)Nc1ccc2nc3c(=O)n(C)c(=O)n(C)c3nc2c1 | 8* | i | -14 | i | 0.17 | i | 54* | 0.4 | i | i
Cc1nn(Cc2ccccc2)c(C)c1NC(=O)c1cccs1 | i | i | -9 | i | -0.19 | i | nt | nt | nt | nt
Cc1ccc(-n2c(SCC(=O)N3CCCC3)nc3c(c2=O)SCC3)cc1 | i | nt | -12 | i | -0.97 | i | nt | nt | nt | nt
